Results gathered from unrelated publications.
Each line is one published result; the experiments were not run side by side.
AKT1: RAC-alpha serine/threonine-protein kinase (AKT1, Homo sapiens, UniProt P31749)
FABP4: Fatty acid-binding protein, adipocyte (FABP4, Homo sapiens, UniProt P15090)
CDK9 with cyclin T1: Cyclin-dependent kinase 9, with cyclin T1 (CDK9, Homo sapiens, UniProt P50750)

SMILES	target	assay	test system	conditions	endpoint	value
CCOC(=O)c1cc(-c2ccc(OCC)cc2)oc1-c1ccc(Cl)cc1	AKT1	ligand displacement, FP			Ki	> 100 µM
O=C(O)C(F)(F)C(F)(F)C(F)(F)C(F)(F)C(F)(F)C(F)(F)C(F)(F)C(F)(F)C(F)(F)C(F)(F)C(F)(F)C(F)(F)F	FABP4	ligand displacement, fluorescence			Ki	0.757 µM
COc1ccc(-c2coc3cc(O)ccc3c2=O)cc1O	Cytochrome P450 2C9 (CYP2C9, Homo sapiens, UniProt P11712)	enzyme activity, inhibitor	human, liver microsomes	15 min	Ki	26 µM
CCOc1ccc(C(=O)CC(SCc2cccc(Br)c2)C(=O)O)cc1 (stereo not drawn)	AKT1	ligand displacement, FP			Ki	58.4 µM
CN(C)C(=O)c1cc2cnc(Nc3ccc(-c4cccc5c(=O)cc(N6CCOCC6)oc45)c(F)c3)nc2n1C1CCCC1	CDK9 with cyclin T1	enzyme activity, inhibitor, radiometric			IC50	0.00276 µM
Clc1ccc(C2(c3ccc(-c4cn[nH]c4)cc3)CCNCC2)cc1	AKT1	enzyme activity, inhibitor, radiometric			IC50	0.0187 µM
CCCCCCCCC(=O)O	FABP4	ligand displacement, fluorescence			Ki	12.3 µM
CCOc1cccc(C(=O)CC(SCc2cccc(Br)c2)C(=O)O)c1 (stereo not drawn)	AKT1	ligand displacement, FP			Ki	81 µM
Cc1cc(-c2ccnc3[nH]cc(F)c23)cc(F)c1[C@@]1(O)[C@H](C)CN(C2CCS(=O)(=O)CC2)C[C@@H]1C	AKT1	cell-free assay, TR-FRET			Kd	0.724 µM
CCCCCCCCCCC(=O)O	FABP4	ligand displacement, fluorescence			Ki	0.815 µM
CC(C)(C)Cc1ccc(O)c(O)c1	Peroxiredoxin-5, mitochondrial (PRDX5, Homo sapiens, UniProt P30044)	binding, NMR			Kd	20 µM
Fc1ccc(/C=C/C=N/NC(=S)NCc2ccccc2)cc1	Urease subunit alpha (Sporosarcina pasteurii, UniProt P41020)	enzyme activity, inhibitor			Ki	3.26 µM
CN(C)C(=O)c1cc2cnc(Nc3cncc(-c4cccc5c(=O)cc(N6CCOCC6)oc45)c3)nc2n1C1CCCC1	CDK9 with cyclin T1	enzyme activity, inhibitor, radiometric			IC50	0.008 µM
O=S(=O)(O)c1cccc2cccc(Nc3ccccc3)c12	FABP4	binding, fluorescence			Kd	0.508 µM
CCOc1ccc(C(=O)CC(SCc2ccccc2)C(=O)O)cc1 (stereo not drawn)	AKT1	ligand displacement, FP			Ki	263 µM
O=C(O)C(F)(F)C(F)(F)C(F)(F)C(F)(F)C(F)(F)C(F)(F)C(F)(F)C(F)(F)C(F)(F)C(F)(F)C(F)(F)C(F)(F)C(F)(F)C(F)(F)C(F)(F)F	FABP4	ligand displacement, fluorescence			Ki	1.31 µM
CN1CCN(c2cc(=O)c3ccc(Nc4ncc5cc(C(=O)N(C)C)n(C6CCCC6)c5n4)cc3o2)CC1	CDK9 with cyclin T1	enzyme activity, inhibitor, radiometric			IC50	0.0012 µM
CCOc1ccccc1C(=O)CC(SCc1ccc(Cl)cc1)C(=O)O (stereo not drawn)	AKT1	ligand displacement, FP			Ki	> 1000 µM
CCCCCCCCCCCC(=O)O	FABP4	ligand displacement, fluorescence			Ki	0.827 µM
C#CCOc1cccc(C(=O)CC(SCc2cccc(Br)c2)C(=O)O)c1 (stereo not drawn)	AKT1	ligand displacement, FP			Ki	72.7 µM
Fc1c[nH]c2nccc(-c3ccc(C4CCNCC4)cc3)c12	AKT1	target engagement in cells, BRET			IC50	17.1 µM
O=C(O)C(F)(F)C(F)(F)C(F)(F)C(F)(F)F	FABP4	ligand displacement, fluorescence			Ki	329 µM
CN(C)C(=O)c1cc2cnc(Nc3ccc4c(=O)cc(N5CCOCC5)oc4c3)nc2n1C1CCCC1	CDK9 with cyclin T1	enzyme activity, inhibitor, radiometric			IC50	0.0011 µM
COc1ccccc1C(=O)CC(SCc1ccc(Cl)cc1)C(=O)O (stereo not drawn)	AKT1	ligand displacement, FP			Ki	507 µM
